Test results from ChEMBL document CHEMBL1629527, “In vitro antifungal activities of bis(alkylpyridinium)alkane compounds against pathogenic yeasts and molds” (Antimicrob Agents Chemother, 2010).

Columns and labels:
Assay type in all cases: functional
Candida albicans [1] = test: Antifungal activity against Candida albicans after 48 to 72 hrs; details: for MFC: Candida albicans
In short: (§1)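 MFC: after the MIC read, 30-μl aliquots from each well without visible growth were plated onto Sabouraud dextrose agar and incubated at 35°C. Reading was at 48–72 h for yeasts and up to 7 days for molds. MFC was the lowest concentration with no colonies.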

Clavispora lusitaniae [2] = test: Antifungal activity against Candida lusitaniae after 24 to 72 hrs by broth microdilution method
In short: (§2)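 Broth microdilution MIC per CLSI M27-A3 (yeasts) or M38-A2 (molds). RPMI 1640 with L-glutamine, without bicarbonate, buffered to pH 7.0 with 0.165 M MOPS. Final test range for the compounds was 0.175–87.5 μM. Incubation at 35°C with visual reading at 24–72 h. MIC was the lowest concentration giving 100% inhibition versus the growth control (azoles 50% or 100%, by organism). Each isolate was run in duplicate in two independent experiments.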

Candida tropicalis [3] = test: Antifungal activity against Candida tropicalis 04-202361 after 24 to 72 hrs by broth microdilution method; in short: as §2
Candida albicans [4] = test: Antifungal activity against Candida albicans after 24 to 72 hrs by broth microdilution method
In short: (§3)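 CLSI M27-A3 broth microdilution for yeasts in RPMI 1640 with L-glutamine and no bicarbonate, buffered with 0.165 M MOPS to pH 7.0. Compounds were dissolved in water and tested at 0.175–87.5 μM final, 35°C. MIC was read visually at 24–72 h as 100% inhibition versus growth control. For MFC, 30 μl from clear wells went onto SDA at 35°C for 48–72 h, reading the lowest concentration without colonies. Duplicates, two independent runs.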

Nakaseomyces glabratus [5] = test: Antifungal activity against Candida glabrata 04-202345 after 48 to 72 hrs; in short: as §1
Pichia kudriavzevii [6] = test: Antifungal activity against Candida krusei ATCC 6258 after 48 to 72 hrs; in short: as §1
[7] = Antifungal activity against Exophiala jeanselmei 03-200268 after 24 to 72 hrs by broth microdilution method; in short: as §2
Pichia kudriavzevii [8] = test: Antifungal activity against Candida krusei 04-202328 after 24 to 72 hrs by broth microdilution method; in short: as §2
[9] = tested on: Meyerozyma guilliermondii; test: Antifungal activity against Candida guilliermondii after 24 to 72 hrs by broth microdilution method; in short: as §2
Pichia kudriavzevii [10] = test: Antifungal activity against Candida krusei ATCC 9258 after 24 to 72 hrs by broth microdilution method; in short: as §2
Nakaseomyces glabratus [11] = test: Antifungal activity against Candida glabrata after 48 to 72 hrs; details: for MFC: Nakaseomyces glabratus; in short: as §1
Candida parapsilosis [12] = test: Antifungal activity against Candida parapsilosis ATCC 22019 after 48 to 72 hrs; details: Lodderomyces parapsilosis; in short: as §1
Candida tropicalis [13] = test: Antifungal activity against Candida tropicalis 04-202361 after 48 to 72 hrs; in short: as §3
Clavispora lusitaniae [14] = test: Antifungal activity against Candida lusitaniae after 48 to 72 hrs; details: for MFC: Clavispora lusitaniae; in short: as §1
Aspergillus terreus [15] = test: Antifungal activity against Aspergillus terreus 05-202844 after 24 to 72 hrs by broth microdilution method; in short: as §2
Cryptococcus neoformans = test: Antifungal activity against Cryptococcus neoformans after 48 to 72 hrs; details: for MFC: Cryptococcus neoformans; in short: as §1
Candida albicans [16] = test: Antifungal activity against Candida albicans ATCC 10231 after 48 to 72 hrs; in short: as §1
Candida albicans [17] = test: Antifungal activity against Candida albicans ATCC 90028 after 48 to 72 hrs; in short: as §1
Candida parapsilosis [18] = test: Antifungal activity against Candida parapsilosis 04-202398 after 48 to 72 hrs; details: Lodderomyces parapsilosis; in short: as §3
Aspergillus flavus [19] = test: Antifungal activity against Aspergillus flavus ATCC 204304 after 48 to 72 hrs; in short: as §1
Exophiala spinifera = test: Antifungal activity against Exophiala spinifera 03-200803 after 48 to 72 hrs
In short: (§4)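 CLSI M38-A2 broth microdilution for molds in RPMI 1640 with L-glutamine and no bicarbonate, buffered with 0.165 M MOPS to pH 7.0. Compounds were dissolved in water and tested at 0.175–87.5 μM final, 35°C, up to 7 days. MIC was read visually as 100% inhibition versus growth control. For MFC, clear wells were plated on SDA and the lowest concentration with no colonies taken. Each isolate was run in duplicate, two independent experiments.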

Lomentospora prolificans = test: Antifungal activity against Scedosporium prolificans 05-203060 after 48 to 72 hrs; in short: as §4
Aspergillus flavus [20] = test: Antifungal activity against Aspergillus flavus 05-203758 after 48 to 72 hrs; in short: as §4
Aspergillus fumigatus [21] = test: Antifungal activity against Aspergillus fumigatus ATCC 204305 after 48 to 72 hrs; in short: as §4
[22] = Antifungal activity against Exophiala jeanselmei 03-200268 after 48 to 72 hrs; in short: as §4
Pichia kudriavzevii [23] = test: Antifungal activity against Candida krusei […] after 48 to 72 hrs; in short: as §1
Aspergillus terreus [24] = test: Antifungal activity against Aspergillus terreus 05-202844 after 48 to 72 hrs; in short: as §1
[25] = tested on: Cunninghamella bertholletiae; test: Antifungal activity against Cunninghamella bertholletiae 99-12187 after 48 to 72 hrs; details: in the assay text read “for up to 7 days” for “after 48 to 72 hrs”; in short: as §1
Aspergillus fumigatus [26] = test: Antifungal activity against Aspergillus fumigatus 05-203114 after 48 to 72 hrs; in short: as §4

Row | MIC (Clavispora lusitaniae [2]) | MIC50 (Clavispora lusitaniae [2]) | MIC90 (Clavispora lusitaniae [2]) | MIC (Candida tropicalis [3]) | MIC50 (Candida albicans [4]) | MIC90 (Candida albicans [4]) | MIC [7] | MIC (Pichia kudriavzevii [8]) | MIC [9] | MIC50 [9] | MIC90 [9] | Compound | MFC50 (Candida albicans [1]) | MFC90 (Candida albicans [1]) | MFC (Candida albicans [1]) | MFC50 (Nakaseomyces glabratus [11]) | MFC90 (Nakaseomyces glabratus [11]) | MFC (Nakaseomyces glabratus [11]) | MFC50 (Clavispora lusitaniae [14]) | MFC90 (Clavispora lusitaniae [14]) | MFC (Clavispora lusitaniae [14]) | other results
1 | 2.74 µg/mL | 2.93 µg/mL | 2.93 µg/mL | 1.48 µg/mL | 1.47 µg/mL | 1.47 µg/mL | 5.9 µg/mL | 11.8 µg/mL | 1.69 µg/mL | 1.47 µg/mL | 1.47 µg/mL | C=CCCCc1cc[n+](CCCCCCCCCCCC[n+]2ccc(CCCC=C)cc2)cc1.[Cl-].[Cl-] | 1.47 µg/mL | 1.47 µg/mL | 0.75 µg/mL | 1.47 µg/mL | 5.87 µg/mL | 0.75 µg/mL | 2.93 µg/mL | 5.87 µg/mL | 1.47 µg/mL | MIC (Candida albicans [4]): 1.28 µg/mL; MFC (Nakaseomyces glabratus [5]): 3 µg/mL; MFC (Pichia kudriavzevii [6]): 11.8 µg/mL; MIC (Pichia kudriavzevii [10]): 11.8 µg/mL; MFC (Candida parapsilosis [12]): 2.96 µg/mL; MFC (Candida tropicalis [13]): 5.9 µg/mL; MIC (Aspergillus terreus [15]): 1.48 µg/mL; MFC50 (Cryptococcus neoformans): 5.87 µg/mL; MFC90 (Cryptococcus neoformans): 11.74 µg/mL; MFC (Cryptococcus neoformans): 2.94 µg/mL; MFC (Candida albicans [16]): 5.9 µg/mL; MFC (Candida albicans [17]): 2.96 µg/mL
2 | 0.86 µg/mL | 0.75 µg/mL | 1.48 µg/mL | 0.74 µg/mL | 1.48 µg/mL | 1.48 µg/mL | 1.48 µg/mL | 11.8 µg/mL | 0.569 µg/mL | 0.38 µg/mL | 0.75 µg/mL | CCCCCc1cc[n+](CCCCCCCCCCCC[n+]2ccc(CCCCC)cc2)cc1.[Cl-].[Cl-] | 1.48 µg/mL | 1.48 µg/mL | 0.75 µg/mL | 1.48 µg/mL | 1.48 µg/mL | 0.38 µg/mL | 1.48 µg/mL | 1.48 µg/mL | 0.75 µg/mL | MFC [22]: 2.96 µg/mL; MFC (Pichia kudriavzevii [23]): 11.8 µg/mL; MFC (Aspergillus flavus [19]): 47.3 µg/mL; MFC (Aspergillus terreus [24]): 11.8 µg/mL; MFC (Pichia kudriavzevii [6]): 11.8 µg/mL; MFC (Lomentospora prolificans): 2.96 µg/mL; MIC (Pichia kudriavzevii [10]): 5.9 µg/mL; MFC (Candida parapsilosis [12]): 1.48 µg/mL; MIC (Aspergillus terreus [15]): 5.9 µg/mL; MFC50 (Cryptococcus neoformans): 1.48 µg/mL; MFC90 (Cryptococcus neoformans): 47 µg/mL; MFC (Cryptococcus neoformans): 1.48 µg/mL
3 | 1.04 µg/mL | 0.79 µg/mL | 1.56 µg/mL | 0.79 µg/mL | 1.56 µg/mL | 1.56 µg/mL | 0.79 µg/mL | 3.2 µg/mL | 0.789 µg/mL | 0.79 µg/mL | 1.56 µg/mL | CCCCCCc1cc[n+](CCCCCCCCCCCC[n+]2ccc(CCCCCC)cc2)cc1.[Cl-].[Cl-] | 1.56 µg/mL | 1.56 µg/mL | 1.56 µg/mL | 1.56 µg/mL | 1.56 µg/mL | 0.39 µg/mL | 0.79 µg/mL | 6.22 µg/mL | 0.79 µg/mL | MFC (Candida parapsilosis [18]): 50.7 µg/mL; MFC (Aspergillus flavus [19]): 25.3 µg/mL; MIC (Candida albicans [4]): 1.56 µg/mL; MFC [25]: 25.3 µg/mL; MIC (Aspergillus terreus [15]): 0.79 µg/mL; MFC (Aspergillus fumigatus [26]): 50.7 µg/mL; MFC50 (Cryptococcus neoformans): 0.79 µg/mL; MFC90 (Cryptococcus neoformans): 12.45 µg/mL; MFC (Cryptococcus neoformans): 0.79 µg/mL; MFC (Aspergillus fumigatus [21]): 50.7 µg/mL

Row | Compound | MIC (Clavispora lusitaniae [2]) | MIC50 (Clavispora lusitaniae [2]) | MIC90 (Clavispora lusitaniae [2]) | MIC (Candida tropicalis [3]) | MIC50 (Candida albicans [4]) | MIC90 (Candida albicans [4]) | MIC [7] | MIC (Pichia kudriavzevii [8]) | MIC [9] | MIC50 [9] | MIC90 [9] | MFC50 (Candida albicans [1]) | MFC90 (Candida albicans [1]) | MFC (Candida albicans [1]) | MFC50 (Nakaseomyces glabratus [11]) | MFC90 (Nakaseomyces glabratus [11]) | MFC (Nakaseomyces glabratus [11]) | MFC50 (Clavispora lusitaniae [14]) | MFC90 (Clavispora lusitaniae [14]) | MFC (Clavispora lusitaniae [14]) | other results
4 | CCCCCc1cc[n+](CCCCCCCCCCCC[n+]2ccc(CCCCC)c(C)c2)cc1C.[Cl-].[Cl-] | 2.71 µg/mL | 3.11 µg/mL | 3.11 µg/mL | 0.79 µg/mL | 1.56 µg/mL | 1.56 µg/mL | 1.58 µg/mL | 6.3 µg/mL | 0.903 µg/mL | 0.79 µg/mL | 1.56 µg/mL | 1.56 µg/mL | 1.56 µg/mL | 0.79 µg/mL | 0.79 µg/mL | 1.56 µg/mL | 0.39 µg/mL | 3.11 µg/mL | 6.22 µg/mL | 1.56 µg/mL | MFC (Candida parapsilosis [18]): 50.7 µg/mL; MFC (Aspergillus flavus [19]): 25.3 µg/mL; MFC (Exophiala spinifera): 1.58 µg/mL; MIC (Candida albicans [4]): 1.36 µg/mL; MFC (Nakaseomyces glabratus [5]): 3.2 µg/mL; MFC (Lomentospora prolificans): 6.83 µg/mL; MFC (Aspergillus flavus [20]): 50.7 µg/mL; MFC (Candida tropicalis [13]): 1.58 µg/mL; MIC (Aspergillus terreus [15]): 0.7 µg/mL; MFC50 (Cryptococcus neoformans): 0.79 µg/mL; MFC90 (Cryptococcus neoformans): 12.45 µg/mL; MFC (Cryptococcus neoformans): 0.79 µg/mL; MFC (Aspergillus fumigatus [21]): 50.7 µg/mL
